Where two headings read alike, the source gives them in different places.
Legend:
[1] = tested on: bovine serum albumin; settings: BSA–flavonol interactions ref 69; cited from earlier work
[2] = target: T1, mCCL2-WT (Mus musculus, UniProt P10148); assay: Flavonol fluorescence quenching titration of mCCL2-WT; format: binding, murine; settings: for quenching constant (Kq) / number of binding sites: mCCL2-WT; for quenching constant (Kq): Stern–Volmer, 25 °C, 50 μM protein; for number of binding sites: double-logarithmic plot
Outline: (§1)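 Each CCL2 variant (WT dimer or monomer, E. coli BL21(DE3)-expressed) was held at 50 μM and titrated with 10–100 μM flavonol from a 20 mM DMSO stock, at 25 °C. Trp W59 was excited at 295 nm and emission read at 300–450 nm, slits 5 nm. Buffer-only additions served as controls; runs in triplicate. Ksv and Kq came from Stern–Volmer analysis; Ka and n from a double-logarithmic plot, nonlinear regression and Scatchard analysis.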

[3] = target: hCCL2-WT (Homo sapiens, UniProt P13500); assay: Flavonol fluorescence quenching titration of hCCL2-WT; format: binding; settings: for quenching constant (Kq) / number of binding sites: hCCL2-WT; for quenching constant (Kq): Stern–Volmer, 25 °C, 50 μM protein; for number of binding sites: double-logarithmic plot
hCCL2-WT, sequence (P13500 24-99): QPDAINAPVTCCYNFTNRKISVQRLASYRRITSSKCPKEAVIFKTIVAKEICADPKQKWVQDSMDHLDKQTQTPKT
Outline: as §1

[4] = target: mCCL2-M (Mus musculus, UniProt P10148, P31A); assay: Flavonol fluorescence quenching titration of mCCL2 monomer; format: binding, murine; settings: for quenching constant (Kq): Stern–Volmer, 50 μM protein
mCCL2-M, sequence (P10148 24-148 P31A): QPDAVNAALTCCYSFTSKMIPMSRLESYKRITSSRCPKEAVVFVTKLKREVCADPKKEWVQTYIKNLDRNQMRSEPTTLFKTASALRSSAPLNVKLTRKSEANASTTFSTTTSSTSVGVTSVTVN
Outline: as §1

[5] = target: hCCL2-M (Homo sapiens, UniProt P13500, P31A); assay: Flavonol fluorescence quenching titration of hCCL2 monomer; format: binding; settings: for quenching constant (Kq) / number of binding sites: hCCL2-M (monomer); for quenching constant (Kq): Stern–Volmer, 25 °C, 50 μM protein; for number of binding sites: double-logarithmic plot
hCCL2-M, sequence (P13500 24-99 P31A): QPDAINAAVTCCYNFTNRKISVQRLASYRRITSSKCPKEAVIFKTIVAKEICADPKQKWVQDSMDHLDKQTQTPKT
Outline: as §1

[6] = target: T1, mCCL2-WT; assay: 1H–15N HSQC NMR titration, chemical shift perturbation; format: binding, murine; settings: mCCL2-WT 100 μM, protein/flavonol 1:5, comparison among the three flavonols
Outline: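 15N-labelled WT murine protein, expressed in E. coli BL21(DE3), at 100 μM in 50 mM Na2HPO4/50 mM NaCl, pH 6.0. 1H–15N HSQC spectra recorded at 500 MHz and 25 °C. Flavonol from a 20 mM DMSO stock was added stepwise up to protein/ligand 1:5. Per-residue CSP was calculated from combined ΔδH and ΔδN.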

[7] = tested on: canine distemper virus; settings: comparison with morin ref 67; cited from earlier work
[8] = mCCL2-M (monomer), double-logarithmic plot

Row | Kd [2] | quenching constant (Kq) [2] | number of binding sites [2] | Kd [3] | quenching constant (Kq) [3] | number of binding sites [3] | Kd [4] | quenching constant (Kq) ([4]; mCCL2-M (monomer), 25 °C) | Kd [5] | quenching constant (Kq) [5] | number of binding sites [5] | perturbation of resonances in CSP maps [6] | Kd ([4]; dissociation constant (Kd), mCCL2-M (monomer), double-logarithmic plot, 25 °C) | number of binding sites [4, 8] | Structure (SMILES) | binding constants (Ka) [1] | inhibitory activity [7]
1 |  |  |  |  |  |  |  |  |  |  |  |  |  |  | O=c1c(O)c(-c2ccccc2)oc2cc(O)cc(O)c12 [galangin, reference compound] | 643000 L/mol | 
2 | 24 ± 6 µM | 5.0 × 10^12 m^–1 s^–1 | 1.1 ± 0.2 | 26 ± 5 µM | 5.2 × 10^12 m^–1 s^–1 | 1.1 ± 0.1 | 26 ± 5 µM | 5.1 × 10^12 m^–1 s^–1 | 25 ± 4 µM | 5.3 × 10^12 m^–1 s^–1 | 1.1 ± 0.1 | the least |  |  | O=c1c(O)c(-c2ccc(O)cc2)oc2cc(O)cc(O)c12 [kaempferol, 3,5,7-trihydroxy-2-(4-hydroxyphenyl)chromen-4-one] | 2.57e+06 L/mol | 
3 | 0.42 ± 0.03 µM | 6.1 × 10^12 m^–1 s^–1 | 1.1 ± 0.2 | 0.38 ± 0.04 µM | 5.8 × 10^12 m^–1 s^–1 | 1.3 ± 0.2 |  | 6.3 × 10^12 m^–1 s^–1 | 0.43 ± 0.02 µM | 6.2 × 10^12 m^–1 s^–1 | 1.2 ± 0.2 | largest perturbation of resonances | 0.4 ± 0.03 µM | 1.2 ± 0.1 | O=c1c(O)c(-c2cc(O)c(O)c(O)c2)oc2cc(O)cc(O)c12 [myricetin, 3,5,7-trihydroxy-2-(3,4,5-trihydroxyphenyl)chromen-4-one] | 4.9e+08 L/mol | 
4 | 3.9 ± 0.5 µM | 4.3 × 10^12 m^–1 s^–1 | 1.2 ± 0.2 | 3.5 ± 0.7 µM | 4.2 × 10^12 m^–1 s^–1 | 1.1 ± 0.1 | 3.7 ± 0.4 µM | 5.7 × 10^12 m^–1 s^–1 | 3.6 ± 0.5 µM | 5.4 × 10^12 m^–1 s^–1 | 1.2 ± 0.1 |  |  | 1.1 ± 0.2 | O=c1c(O)c(-c2ccc(O)c(O)c2)oc2cc(O)cc(O)c12 [quercetin, 2-(3,4-dihydroxyphenyl)-3,5,7-trihydroxychromen-4-one] | 3.65e+07 L/mol | higher inhibitory activity than morin

From publication PMC8153786 (ACS Omega, 2021)
